According to ChEMBL document CHEMBL3758162, “Synthesis, biological characterization and molecular modeling insights of spirochromanes as potent HDAC inhibitors” (Eur J Med Chem, 2016):
Blank lines part the entries; values can stand above or below the compound they belong to.

How the values were obtained:
CYP3A4 = CYP3A4 (Homo sapiens, UniProt P08684); experiment: Inhibition of human CYP3A4 using 7-benzyloxy-4-(trifluoromethyl)-coumarin as substrate at 10 uM after 30 mins by fluorimetric analysis; type: ADME; settings: probe 7-benzyloxy-4-(trifluoromethyl)-coumarin
Method in brief: (§1)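 Test compounds at 10 µM in potassium phosphate buffer pH 7.4 with NADPH regenerating system (final 1.3 mM NADP⁺, 3.3 mM glucose 6-phosphate, 0.4 U/ml G6PDH); reaction started at 37 °C by adding Supersomes isoenzyme plus substrate. Enzyme and substrate amounts: CYP1A2 0.5 pmol, 5 µM CEC; CYP2C19 0.5 pmol, 25 µM CEC; CYP3A4 1 pmol, 50 µM BFC; CYP2D6 1.5 pmol, 1.5 µM AMMC. Stopped with acetonitrile/Tris base; fluorescence read; % inhibition versus enzyme without inhibitor; n≥2, mean.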

[1] = Metabolic stability in mouse liver microsomes assessed as compound remaining at 1 uM preincubated for 10 mins measured after 30 mins by LC-MS/MS analysis; type: ADME; settings: for remaining at 0.5 h, 1 µM: liver microsomes, read-out: Stability
Method in brief: (§2)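 Compound at 1 µM pre-incubated 10 min at 37 °C in potassium phosphate buffer pH 7.4 with 0.5 mg/mL mouse or human hepatic microsomes. Parent quantified by LC-MS/MS (ESI+, MRM, verapamil internal standard). % remaining = peak area at 30 min / area at 0 min × 100; n≥2, mean.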

Histone deacetylase 3 [2] = biological target: T1, Histone deacetylase 3 (Homo sapiens, UniProt O15379); experiment: Inhibition of recombinant human HDAC3 after 15 mins by fluorescence assay
Method in brief: (§3)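 Recombinant human HDAC2, 3 or 6 (20, 6 and […] respectively) diluted in assay buffer with inhibitor and 25 µM fluorogenic acetyl-lysine substrate; 15 min at room temperature, then developer 10 min; fluorescence read. Concentration–inhibition data fitted by non-linear regression to give IC50; replicates n≥2, mean shown.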

[3] = (§4) Metabolic stability in human liver microsomes assessed as compound remaining at 1 uM preincubated for 10 mins measured after 30 mins by LC-MS/MS analysis; type: ADME; settings: liver microsomes, read-out: Stability; method in brief: as §2
CYP2C19 = CYP2C19 (Homo sapiens, UniProt P33261); experiment: Inhibition of human CYP2C19 using 3-cyano-7-ethoxycoumarin as substrate at 10 uM after 30 mins by fluorimetric analysis; type: ADME; settings: probe 3-cyano-7-ethoxycoumarin; method in brief: as §1
CYP2D6 = CYP2D6 (Homo sapiens, UniProt P10635); experiment: Inhibition of human CYP2D6 using 3-[2-(N,N-diethyl-N-methylamino)ethyl]-7-methoxy-4-methylcoumarin as substrate at 10 uM after 30 mins by fluorimetric analysis; type: ADME; method in brief: as §1
Histone deacetylase 2 [4] = biological target: T2, Histone deacetylase 2 (Homo sapiens, UniProt Q92769); experiment: Inhibition of recombinant human HDAC2 after 15 mins by fluorescence assay; method in brief: as §3
CYP1A2 = biological target: T3, CYP1A2 (Homo sapiens, UniProt P05177); experiment: Inhibition of human CYP1A2 using 3-cyano-7-ethoxycoumarin as substrate at 10 uM after 15 mins by fluorimetric analysis; type: ADME; settings: probe 3-cyano-7-ethoxycoumarin; method in brief: as §1
T3 sequence (P05177 whole entry): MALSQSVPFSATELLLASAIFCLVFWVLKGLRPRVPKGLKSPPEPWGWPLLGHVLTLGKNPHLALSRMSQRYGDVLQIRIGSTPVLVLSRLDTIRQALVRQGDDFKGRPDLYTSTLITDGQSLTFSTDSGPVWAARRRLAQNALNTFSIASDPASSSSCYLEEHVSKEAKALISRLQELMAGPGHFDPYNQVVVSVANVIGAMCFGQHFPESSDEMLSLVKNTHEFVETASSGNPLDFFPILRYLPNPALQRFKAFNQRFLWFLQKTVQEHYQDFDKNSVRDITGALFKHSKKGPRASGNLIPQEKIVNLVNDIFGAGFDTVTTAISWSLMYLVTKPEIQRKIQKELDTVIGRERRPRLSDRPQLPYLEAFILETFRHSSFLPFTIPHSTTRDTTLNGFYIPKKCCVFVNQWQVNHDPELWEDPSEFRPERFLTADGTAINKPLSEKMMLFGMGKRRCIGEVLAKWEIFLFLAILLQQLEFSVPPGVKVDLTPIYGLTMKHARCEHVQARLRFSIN

[5] = biological target: T4, Protein deacetylase HDAC6 (Homo sapiens, UniProt Q9UBN7); experiment: Inhibition of recombinant human HDAC6 after 15 mins by fluorescence assay; method in brief: as §3
T4 sequence (Q9UBN7 whole entry): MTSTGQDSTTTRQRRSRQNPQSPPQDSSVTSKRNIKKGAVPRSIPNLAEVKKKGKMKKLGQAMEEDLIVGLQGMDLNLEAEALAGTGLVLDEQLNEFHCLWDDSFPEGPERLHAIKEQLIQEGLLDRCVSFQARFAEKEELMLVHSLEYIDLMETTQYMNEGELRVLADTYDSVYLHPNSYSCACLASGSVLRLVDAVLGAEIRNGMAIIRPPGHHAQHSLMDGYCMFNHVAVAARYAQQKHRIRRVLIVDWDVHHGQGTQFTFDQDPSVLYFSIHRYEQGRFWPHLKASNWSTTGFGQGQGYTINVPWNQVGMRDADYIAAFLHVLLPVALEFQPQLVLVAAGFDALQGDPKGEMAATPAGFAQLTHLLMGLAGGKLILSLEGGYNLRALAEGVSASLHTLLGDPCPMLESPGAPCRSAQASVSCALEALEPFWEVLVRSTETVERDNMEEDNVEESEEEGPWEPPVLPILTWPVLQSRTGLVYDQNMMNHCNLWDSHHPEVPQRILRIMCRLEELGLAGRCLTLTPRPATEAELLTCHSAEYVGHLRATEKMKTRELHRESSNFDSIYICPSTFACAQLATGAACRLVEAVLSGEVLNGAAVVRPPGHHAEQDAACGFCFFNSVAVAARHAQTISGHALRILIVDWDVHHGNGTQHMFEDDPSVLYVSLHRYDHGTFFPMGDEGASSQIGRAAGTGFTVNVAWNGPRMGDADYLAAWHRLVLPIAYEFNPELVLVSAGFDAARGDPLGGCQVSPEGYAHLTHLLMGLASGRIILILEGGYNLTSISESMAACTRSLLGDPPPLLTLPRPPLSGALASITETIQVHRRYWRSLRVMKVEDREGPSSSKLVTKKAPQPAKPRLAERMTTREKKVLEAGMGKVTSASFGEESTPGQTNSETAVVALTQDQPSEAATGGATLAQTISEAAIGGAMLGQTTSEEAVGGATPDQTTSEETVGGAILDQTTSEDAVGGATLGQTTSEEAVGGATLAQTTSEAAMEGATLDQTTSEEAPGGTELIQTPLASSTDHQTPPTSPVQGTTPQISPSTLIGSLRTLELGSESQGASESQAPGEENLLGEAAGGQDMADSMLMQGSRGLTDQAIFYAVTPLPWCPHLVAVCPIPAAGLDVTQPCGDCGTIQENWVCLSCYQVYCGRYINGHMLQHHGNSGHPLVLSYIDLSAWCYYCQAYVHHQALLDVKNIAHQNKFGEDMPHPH

[6] = Solubility of the compound at pH 4.5; type: physicochemical; settings: buffer
Histone deacetylase = experiment: Inhibition of HDAC in human HeLa cells nuclear extract using Fluor de lys as substrate after 15 mins by fluorometric analysis; type: cell-based
A549 = experiment: Antiproliferative activity against human A549 cells assessed as cell viability after 72 hrs by CellTitre-Glo luminescent assay; type: functional, cell-based
K562 = experiment: Antiproliferative activity against human K562 cells assessed as cell viability after 72 hrs by CellTitre-Glo luminescent assay; type: functional, cell-based
[7] = Antiproliferative activity against human HCT116 cells assessed as cell viability after 72 hrs by CellTitre-Glo luminescent assay; type: functional, cell-based, HCT-116
Liver microsome = experiment: as §4; type: ADME; settings: microsomes, 0.5 h, 1 µM; method in brief: as §2
Histone deacetylase 3 [8] = biological target: T1, Histone deacetylase 3; experiment: Inhibition of HDAC3 (unknown origin)
[9] = biological target: T4, Protein deacetylase HDAC6; experiment: Inhibition of HDAC6 (unknown origin)
Histone deacetylase 2 [10] = biological target: T2, Histone deacetylase 2; experiment: Inhibition of HDAC2 (unknown origin)

CYP2C19, sequence (P33261 whole entry): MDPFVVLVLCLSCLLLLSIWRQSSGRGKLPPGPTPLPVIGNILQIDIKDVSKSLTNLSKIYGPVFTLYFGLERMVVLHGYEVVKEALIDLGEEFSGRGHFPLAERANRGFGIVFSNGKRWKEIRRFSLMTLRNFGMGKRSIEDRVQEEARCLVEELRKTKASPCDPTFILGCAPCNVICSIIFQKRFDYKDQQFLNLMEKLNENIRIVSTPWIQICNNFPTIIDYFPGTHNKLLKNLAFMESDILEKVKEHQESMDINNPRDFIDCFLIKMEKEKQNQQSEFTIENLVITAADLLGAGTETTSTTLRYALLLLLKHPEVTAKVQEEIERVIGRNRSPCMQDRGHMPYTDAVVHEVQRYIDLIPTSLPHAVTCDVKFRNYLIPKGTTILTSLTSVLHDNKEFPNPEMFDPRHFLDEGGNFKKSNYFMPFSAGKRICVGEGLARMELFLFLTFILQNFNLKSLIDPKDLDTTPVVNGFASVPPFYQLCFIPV
T2 sequence (Q92769 whole entry): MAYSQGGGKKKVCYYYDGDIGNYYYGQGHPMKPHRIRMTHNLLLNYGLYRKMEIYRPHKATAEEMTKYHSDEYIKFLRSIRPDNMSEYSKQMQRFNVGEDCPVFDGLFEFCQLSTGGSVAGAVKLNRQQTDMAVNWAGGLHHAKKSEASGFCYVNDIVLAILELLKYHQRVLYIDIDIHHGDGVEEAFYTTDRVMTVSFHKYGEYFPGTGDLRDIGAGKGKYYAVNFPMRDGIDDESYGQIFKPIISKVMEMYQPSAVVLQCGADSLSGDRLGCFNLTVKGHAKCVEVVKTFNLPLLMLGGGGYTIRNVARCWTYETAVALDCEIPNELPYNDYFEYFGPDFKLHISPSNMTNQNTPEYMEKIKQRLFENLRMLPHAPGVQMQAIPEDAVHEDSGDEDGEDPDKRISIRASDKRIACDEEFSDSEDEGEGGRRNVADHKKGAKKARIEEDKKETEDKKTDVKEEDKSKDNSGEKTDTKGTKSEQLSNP
CYP3A4, sequence (P08684 whole entry): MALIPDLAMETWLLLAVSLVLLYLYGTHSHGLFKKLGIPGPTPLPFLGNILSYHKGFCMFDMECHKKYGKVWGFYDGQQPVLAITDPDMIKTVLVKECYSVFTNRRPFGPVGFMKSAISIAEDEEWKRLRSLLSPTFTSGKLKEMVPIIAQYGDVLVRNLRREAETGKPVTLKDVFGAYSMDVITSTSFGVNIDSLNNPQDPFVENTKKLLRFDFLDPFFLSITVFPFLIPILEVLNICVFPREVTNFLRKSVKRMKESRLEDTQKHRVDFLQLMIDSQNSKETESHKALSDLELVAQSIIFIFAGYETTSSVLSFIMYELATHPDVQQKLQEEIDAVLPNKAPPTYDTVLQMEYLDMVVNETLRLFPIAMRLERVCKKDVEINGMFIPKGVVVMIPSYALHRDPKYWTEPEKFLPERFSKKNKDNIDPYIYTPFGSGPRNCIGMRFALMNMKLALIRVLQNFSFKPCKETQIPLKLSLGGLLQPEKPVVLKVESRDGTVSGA
CYP2D6, sequence (P10635 whole entry): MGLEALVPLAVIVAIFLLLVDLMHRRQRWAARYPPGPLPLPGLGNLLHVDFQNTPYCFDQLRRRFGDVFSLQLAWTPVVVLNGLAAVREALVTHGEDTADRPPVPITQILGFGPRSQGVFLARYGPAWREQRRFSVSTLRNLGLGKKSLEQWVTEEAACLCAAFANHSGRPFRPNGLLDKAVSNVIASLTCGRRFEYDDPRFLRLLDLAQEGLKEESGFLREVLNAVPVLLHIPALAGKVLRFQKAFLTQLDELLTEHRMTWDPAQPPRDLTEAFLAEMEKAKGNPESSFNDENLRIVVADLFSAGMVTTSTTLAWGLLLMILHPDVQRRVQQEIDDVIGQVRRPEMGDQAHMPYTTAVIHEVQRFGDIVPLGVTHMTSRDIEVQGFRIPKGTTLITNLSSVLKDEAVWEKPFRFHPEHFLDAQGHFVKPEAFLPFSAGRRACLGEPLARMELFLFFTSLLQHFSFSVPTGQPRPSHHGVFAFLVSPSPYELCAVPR
T1 sequence (O15379 whole entry): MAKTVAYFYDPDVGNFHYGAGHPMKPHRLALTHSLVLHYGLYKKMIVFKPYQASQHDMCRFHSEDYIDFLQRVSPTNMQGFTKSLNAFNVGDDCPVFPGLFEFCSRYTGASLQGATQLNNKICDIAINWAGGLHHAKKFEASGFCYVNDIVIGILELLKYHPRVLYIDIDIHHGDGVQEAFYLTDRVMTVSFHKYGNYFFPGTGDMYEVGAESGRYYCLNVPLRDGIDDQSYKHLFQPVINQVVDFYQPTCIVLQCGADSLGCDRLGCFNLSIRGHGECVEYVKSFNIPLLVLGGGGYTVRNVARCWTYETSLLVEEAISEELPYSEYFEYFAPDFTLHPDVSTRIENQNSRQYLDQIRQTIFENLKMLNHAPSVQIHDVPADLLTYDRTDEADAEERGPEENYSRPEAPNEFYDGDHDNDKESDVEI

inhibition at 0.5 h, 10 µM (CYP3A4): 40% | remaining at 0.5 h, 1 µM [1]: 57% | remaining at 0.5 h, 1 µM [3]: 66% | inhibition at 0.5 h, 10 µM (CYP2C19): 42% | inhibition at 0.5 h, 10 µM (CYP2D6): 41% | IC50 [5]: 0.138 µM | IC50 (Histone deacetylase 2 [4]): 0.199 µM | inhibition at 0.25 h, 10 µM (CYP1A2): 13%
SMILES: O=C(/C=C/c1ccc2c(c1)C(=O)CC1(CCN(CCc3ccccc3)CC1)O2)NO

solubility [6]: > 500 µM | inhibition at 0.5 h, 10 µM (CYP3A4): 41% | remaining at 0.5 h, 1 µM [1]: 39% | IC50 (Histone deacetylase): 0.056 µM | IC50 (A549; Homo sapiens, A549, 72 h): 0.184 µM | remaining at 0.5 h, 1 µM [3]: 27% | IC50 (K562; Homo sapiens, K562, 72 h): 0.188 µM | inhibition at 0.5 h, 10 µM (CYP2C19): 81% | inhibition at 0.5 h, 10 µM (CYP2D6): 52% | inhibition at 0.25 h, 10 µM (CYP1A2): 5%
SMILES: O=C(/C=C/c1ccc2c(c1)C(=O)CC1(CCCN(CCc3ccccc3)CC1)O2)NO (racemic)
IC50 ([7]; Homo sapiens, HCT-116, 72 h): 0.062 µM

solubility [6]: > 500 µM | inhibition at 0.5 h, 10 µM (CYP3A4): 69% | remaining at 0.5 h, 1 µM [1]: 27% | IC50 (Histone deacetylase): 0.052 µM | IC50 (A549; Homo sapiens, A549, 72 h): 0.389 µM | Stability (Liver microsome): 24% | IC50 (Histone deacetylase 3 [8]): 0.028 µM | IC50 [9]: 0.123 µM | IC50 (K562; k562): 0.271 µM | inhibition at 0.5 h, 10 µM (CYP2C19): 39% | inhibition at 0.5 h, 10 µM (CYP2D6): 70% | IC50 (Histone deacetylase 2 [10]): 0.082 µM | inhibition at 0.25 h, 10 µM (CYP1A2): 5%
SMILES: O=C(/C=C/c1ccc2c(c1)C(=O)CC1(CCN(Cc3ccccc3)C1)O2)NO (racemic)
IC50 ([7]; Homo sapiens, HCT-116, 72 h): 0.072 µM

IC50 (Histone deacetylase): 0.037 µM | IC50 (A549; a549): 0.303 µM | Stability (Liver microsome): 11% | IC50 (K562; k562): 0.13 µM
SMILES: O=C(/C=C/c1ccc2c(c1)C(=O)CC1(CCN(Cc3ccccc3)C1)O2)NO (stereo in doubt; 32j)
IC50 ([7]; hct-116): 0.071 µM

Second part, the compound before the results:

SMILES: O=C(/C=C/c1ccc2c(c1)C(=O)CC1(CCN(Cc3ccc(F)cc3)CC1)O2)NO
inhibition at 0.5 h, 10 µM (CYP3A4): 34% | remaining at 0.5 h, 1 µM [1]: 47% | IC50 (Histone deacetylase 3 [2]): 0.092 µM | remaining at 0.5 h, 1 µM [3]: 63% | inhibition at 0.5 h, 10 µM (CYP2C19): 61% | inhibition at 0.5 h, 10 µM (CYP2D6): 43% | IC50 (Histone deacetylase 2 [4]): 0.32 µM | inhibition at 0.25 h, 10 µM (CYP1A2): 5%

SMILES: CN1CCCC2(CC1)CC(=O)c1cc(/C=C/C(=O)NO)ccc1O2 (racemic)
solubility [6]: > 500 µM | inhibition at 0.5 h, 10 µM (CYP3A4): 12% | remaining at 0.5 h, 1 µM [1]: 62% | IC50 (Histone deacetylase): 0.114 µM | IC50 (A549; Homo sapiens, A549, 72 h): 0.534 µM | remaining at 0.5 h, 1 µM [3]: 79% | IC50 (K562; Homo sapiens, K562, 72 h): 0.329 µM | inhibition at 0.5 h, 10 µM (CYP2C19): 9% | inhibition at 0.5 h, 10 µM (CYP2D6): 5% | inhibition at 0.25 h, 10 µM (CYP1A2): 5% | IC50 ([7]; Homo sapiens, HCT-116, 72 h): 0.098 µM

SMILES: O=C(/C=C/c1ccc2c(c1)C(=O)CC1(CCCN(Cc3ccccc3)CC1)O2)NO (racemic)
remaining at 0.5 h, 1 µM [1]: 25% | IC50 (Histone deacetylase): 0.073 µM | IC50 (A549; Homo sapiens, A549, 72 h): 0.371 µM | remaining at 0.5 h, 1 µM [3]: 19% | IC50 (Histone deacetylase 3 [8]): 0.03 µM | IC50 [9]: 0.151 µM | IC50 (K562; Homo sapiens, K562, 72 h): 0.162 µM | IC50 (Histone deacetylase 2 [10]): 0.072 µM | IC50 ([7]; Homo sapiens, HCT-116, 72 h): 0.047 µM

SMILES: O=C(/C=C/c1ccc2c(c1)C(=O)CC1(CCN(Cc3ccccc3)C1)O2)NO (single isomer, unassigned; (-))
Stability ([1]; microsomes, 0.5 h, 1 µM): 19% | IC50 (Histone deacetylase): 0.026 µM | IC50 (A549; a549): 0.332 µM | Stability (Liver microsome): 23% | IC50 (K562; k562): 0.119 µM | IC50 ([7]; hct-116): 0.066 µM
